The values that follow come from ChEMBL document CHEMBL1142173, “Novel macrolide resistance module carried by the IncP-1beta resistance plasmid pRSB111, isolated from a wastewater treatment plant” (2007).

Converted amounts (≈) assume the structure as drawn.

Format in all cases: functional
For test [1], the system named is Escherichia coli. As to the kind of experiment: Antibacterial activity against Escherichia coli DH5-alpha containing macrolide-resistant pUC18-mph(E) region. The conditions noted are these: DH5alpha. The method, boiled down:
(§1)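 Host is E. coli DH5α carrying pUC18 with PCR-amplified fragments of the pRSB111 macrolide resistance region (covering mphR(E), mph(E) and/or mrx(E)). MIC is read per recombinant strain, with DH5α carrying empty pUC18 as control.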

Test [2] concerns Pseudomonas sp. As to the kind of experiment: Antibacterial activity against Pseudomonas sp. B13 GFP1.
The subject of test [3] is Escherichia coli. As to the kind of experiment: Antibacterial activity against Escherichia coli DH5-alpha containing macrolide-resistant pUC18-mrx(E) region. The conditions noted are these: DH5alpha. The method, boiled down:
as §1

Test [4] has as its system Escherichia coli. Nature of the test: Antibacterial activity against Escherichia coli DH5alpha containing macrolide-resistant pUC18-mph(E)-mrx(E) region. The method, boiled down:
as §1

Test [5] deals with Pseudomonas sp. Nature of the test: Antibacterial activity against Pseudomonas sp. B13 GFP1 containing multiresistance plasmid pRSB101.
In test [6] the test system is Escherichia coli. Nature of the test: Antibacterial activity against Escherichia coli DH5-alpha containing pUC18. Particulars: DH5alpha. The method, boiled down: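 MIC measured for E. coli DH5α transformed with the empty vector pUC18, which served as the control. It was tested alongside DH5α carrying pUC18 clones of PCR-amplified fragments of the pRSB111 macrolide resistance region (mphR(E), mph(E), mrx(E)).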

For test [7], the system named is Pseudomonas sp. As to the kind of experiment: Antibacterial activity against Pseudomonas sp. B13 GFP1 containing macrolide resistance plasmid pRSB111. In a few lines: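 Host is Pseudomonas sp. strain B13 GFP1 carrying pRSB111, captured by exogenous mating from wastewater-plant final effluent. It is maintained in LB with erythromycin (300 μg/ml) at 30°C. MIC is in μg/ml, with the plasmid-free B13 GFP1 strain tested alongside.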

Usually MIC stands for the smallest concentration in the dilution series that meets the test's criterion for growth inhibition. For `CC[C@H]1OC(=O)[C@H](C)[C@@H](O[C@H]2C[C@@](C)(OC)[C@@H](O)[C@H](C)O2)[C@H](C)[C@@H](O[C@@H]2O[C@H](C)C[C@H](N(C)C)[C@H]2O)[C@](C)(O)C[C@@H](C)/C(=N\OCOCCOC)[C@H](C)[C@@H](O)[C@]1(C)O` [ROXITHROMYCIN], the MIC in the test on Escherichia coli [1] came out at 550 µg/mL (≈ 657 µM); in the test with Pseudomonas sp. [2], 25 µg/mL (≈ 29.9 µM); against Escherichia coli [3] it was 300 µg/mL (≈ 358 µM); with Escherichia coli [4], 2500 µg/mL (≈ 2990 µM); against Pseudomonas sp. [5], 1200 µg/mL (≈ 1430 µM); in the test on Escherichia coli [6] it was 450 µg/mL (≈ 538 µM). The MIC with Pseudomonas sp. [7] was 1400 µg/mL (≈ 1670 µM).
Take `CC[C@H]1OC(=O)[C@H](C)[C@@H](O[C@H]2C[C@@](C)(OC)[C@@H](O)[C@H](C)O2)[C@H](C)[C@@H](O[C@@H]2O[C@H](C)C[C@H](N(C)C)[C@H]2O)[C@](C)(O)C[C@@H](C)C(=O)[C@H](C)[C@@H](O)[C@]1(C)O` [ERYTHROMYCIN]: the minimum inhibitory concentration (MIC) against Escherichia coli [1] amounted to 250 µg/mL (≈ 341 µM); against Pseudomonas sp. [2], 20 µg/mL (≈ 27.3 µM); against Escherichia coli [3], 150 µg/mL (≈ 204 µM); against Escherichia coli [4] it was 2400 µg/mL (≈ 3270 µM); against Pseudomonas sp. [5] it was 2500 µg/mL (≈ 3410 µM); against Escherichia coli [6], 200 µg/mL (≈ 273 µM). This compound had an MIC in the test on Pseudomonas sp. [7] of 2500 µg/mL (≈ 3410 µM).
With `CC[C@H]1OC(=O)C[C@@H](O)[C@H](C)[C@@H](O[C@@H]2O[C@H](C)[C@@H](O[C@H]3C[C@@](C)(O)[C@@H](O)[C@H](C)O3)[C@H](N(C)C)[C@H]2O)[C@@H](CC=O)C[C@@H](C)C(=O)/C=C/C(C)=C/[C@@H]1CO[C@@H]1O[C@H](C)[C@@H](O)[C@@H](OC)[C@H]1OC` [TYLOSIN], the MIC in the test with Pseudomonas sp. [2] amounted to 150 µg/mL (≈ 164 µM); in the test with Pseudomonas sp. [5] it was 150 µg/mL (≈ 164 µM); against Pseudomonas sp. [7], 400 µg/mL (≈ 437 µM).
